The text below walks through data of the RNAGym collection of RNA variant scans (doi:10.1126/science.aae0568).

The labels stand for the following.
B1: tRNA (parent)
chain: GUUCCGUUGGCGUAAUGGUAACGCGUCUCCCUCCUAAGGAGAAGACUGCGGGUUCGAGUCCCGUACGGAACG

Variants at the floor of the assay were thinned out.

The variants in this data set derive from B1. The data set can be described thus: yeast fitness relative to wild type (ratio to wild type); higher = fitter; tRNA-Arg(CCU), competitive growth, 37 C, YPD. A digest of the protocol:
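Gene amplicons from the start population and from each of six end populations were read by 100-nucleotide paired-end sequencing. Those end populations came from pooled Saccharomyces cerevisiae strains carrying tRNA-Arg(CCU) gene variants at the native locus, competed in YPD at 37°C for 24 hours. Fitness relative to wild type was worked out from changes in genotype frequencies. Genotypes needed ≥ 100 starting reads, and estimates < 0.5 were set to 0.5.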
In the case of GUUCCGUUGGCGAAAUGGUCACGCGUCUCCCUCUUAAGGAGAAGACUGCCGGUUCGAGUCCCGUACGGUACG [U13A A20C C34U G50C A69U], the yeast fitness is at most 0.5. On to GUUCCGUUGGCGAAAUGGUAACGCGUCUCCCUCCUAAGGAGUAGACUGCGGGUUCGCGUCUCGUUCGGAACG [U13A A42U A57C C61U A65U], for which the yeast fitness was at most 0.5. On to GUUCCGUUGGCGAAAUGGUAACGCGUCUCCCUCCUGAGGAGAUGACUGCGAGUUCGAGUCCCGUACGGAACG [U13A A36G A43U G51A], for which the yeast fitness is at most 0.5. Turning to GUUCCGUUGGCGAAGUGGUAACGCGUUUCCCUCCUAAGGAGAAGACUGCGGGUUCGAGUCCAAUACGGACCG [U13A A15G C27U C62A G63A A70C], the yeast fitness is at most 0.5. As for GUUCCGUUGGCGAUAUGGUAACGGGUCGCCUUCCUAAGGAGAAGACUGCGGGUUCGAGUCCCGUAUGGAACG [U13A A14U C24G U28G C31U C66U], the yeast fitness is at most 0.5. GUUCCGUUGGCGAAAUGGUAACGCGUCUCCCUCCUAAGGGGAAGACUGCGGGUUCGAGUCCCGUACGGAACG [U13A A40G]: the yeast fitness turned out to be 0.733. For the variant GUUCCGUUGGCGAAAUGGUAACGCGUCUCCCUCCUAAGGCGAAGACUGCGGGUUCGAGUCCCGUACGGAACG [U13A A40C], the yeast fitness worked out at 0.789.

For the variant GUUCCGUUGGCGAAGUGGUAACGCGUCUCCCUCCUAAGGAGAAGACAGCGGGUUCGAGUCCCGGACGGAACG [U13A A15G U47A U64G], the yeast fitness was at most 0.5. Turning to GUUCCGUUGGCGAAAUGGUAACGCGUCUCCCUCCUAAGGAGUAGACUGCGGGUUCGAGUCCCGUACGGAGCG [U13A A42U A70G], the yeast fitness is 0.745. With GUUCCGUUGGCGAAAUGGUGUCGCGUCUCCCUCCUAAGGUGAAGACUGCGGGUUCGAGUCCCGUACGGAACG [U13A A20G A21U A40U] the figure was at most 0.5. In the case of GUUCCGUUGGCGAAAUGGUAACGCGUCUCCCUCCUAAGGGGGAGACUGCGGGUUCGCGUCCCGUAUGGAACG [U13A A40G A42G A57C C66U], the yeast fitness stood at 0.522. In the case of GUUCCGUUGGCGAAAUGGUGACGUGUCUCCCUCCUAAGGAGAAGACUGCGGGUUCGAGCCCCGUACGGAACG [U13A A20G C24U U59C], the yeast fitness was at most 0.5. Take GUUCCGUUGGCGAAGUGGUAACGCGUCUCCCUCCUAAGGAGAAGACUGCGGGUUCGAGUCCCGUGCGGAACG [U13A A15G A65G]: the yeast fitness was found to be 0.877. For the variant GUUCCGUUGGCGAUAUGGUAACGCGUGUCCCUCCUAAGGAGAAGAGUGCGGGUUCGAGUCCCGUACGGAACG [U13A A14U C27G C46G], the yeast fitness turned out to be 0.553. Consider GUUCCGUUGGCGAAAUGGUAACGCGUCUCCCUCCUAAGGAGCAGACUGCGGGUUCGAGUCCCGUACGGAACG [U13A A42C], for which the yeast fitness was found to be 1.05. In the case of GUUCCGUUGGCGAAAUGGUAACGCGUCUCCCUCCUAAGGAGGAGACUGCGGGUUCGAGUCCCGUACGGAACG [U13A A42G], the yeast fitness was determined as 0.851. Turning to GUUCCGUUGGCGAAAUGGUAACGCGUCUCCCUCCUAAGGGGAAGACGGCGGGUUCGAGUCCCCUACGGAACG [U13A A40G U47G G63C], the yeast fitness is 0.535.

In the case of GUUCCGUUGGCGAAAUGGUGACGCGUCUCCCUCCUAAGGAAAAGACUGCGCGUUCGAGUCCCGUACCGAACG [U13A A20G G41A G51C G67C], the yeast fitness is at most 0.5. In the case of GUUCCGUUGGCGAAAUGGUAACGCGUCUCCCUCCUAUGGAGAAGACUGCGGGGUCGAGUCCCGUACGGAACG [U13A A37U U53G], the yeast fitness came to 0.536.

Regarding GUUCCGUUGGCGAAAUGGUACCGCGUCUCCCUCCUAAGGAGAAGACUGCGGGUUCGAGUCCCGUACGGAACG [U13A A21C], the yeast fitness is 0.65. For the variant GUUCCGUUGGCGAAAUGGUAACGCGUCUCCCUCCUAAGGAGACGACUGCGGGUUCGCGUCCCGUACGGAUCG [U13A A43C A57C A70U], the yeast fitness was found to be 0.551. GUUCCGUUGGCGAAAUGGUAACGCGUCUCCCUCCUAAGGCGAAGACUGCGGGAUCGAGUCCCGUACGGAACG [U13A A40C U53A]: the yeast fitness is 0.53. On to GUUCCGUUGGCGAAAUGGUCACGCGUCUCCCUCCUAAGGAGAAGACUGCGGGUUCGAGUCCCGUACGGAACG [U13A A20C], for which the yeast fitness was 0.715.

For GUUCCGUUGGCGAAAUGGUGACGCGUCUCCCUCCUAAGGAGAAGACUGCGGGUUCGAGUCCCGUACGGAACG [U13A A20G], the yeast fitness is 0.888. With GUUCCGUUGGCGAAGUGGUAACGCGUUUCCCUCCUAAGGAGAAGACUGCGGGUUCGGGUCCCGUACGGAACG [U13A A15G C27U A57G], the yeast fitness was at most 0.5.

As to GUUCCGUUGGCGACAUGGCAACGCGUCUCCCACCUAAGGAGAAGACUGCGGGUUCGAGUCCCCUACGGAACG [U13A A14C U19C U32A G63C], the yeast fitness was determined as 0.64. GUUCCGUUGGCGAAAUGGUAACGCGUCUCCCUCCUAAGGAGUAGACUGCGGGUUCGAGUCCCGUAUGGAACG [U13A A42U C66U]: the yeast fitness was 0.704. The same measure for GUUCCGUUGGCGAAAUGGUAACGCGUCUCCCUCCUGAGGAGAAGACUGCGGGUUCAAGUCCCGUACGGAACG [U13A A36G G56A]: 0.679; for GUUCCGUUGGCGAAAUGGUAACGCGUCUCCCUCCUAAGGCGAAGACUGCGGGUUCGAGUCCCGUACGGGACG [U13A A40C A69G]: 0.629; for GUUCCGUUGGCGAAAUGGUAACGCGUCUCCCUCCUAUGGAGAAGACUGCGGGUUCGAGUCCCGUACGGAACG [U13A A37U]: 0.63. In the case of GUUCCGUUGGCGAAGUGGUAAGGUGUCUCCCUCCUAAGGAGAAAACUGCGGGGUCGAGUCCCGUACGGAACG [U13A A15G C22G C24U G44A U53G], the yeast fitness was at most 0.5. As to GUUCCGUUGGCGAAAUGGUAACGCGUCUCCCUCCUGAGGAGAAGACUGCGGGUUCGAGUCCCGUACGGAACG [U13A A36G], the yeast fitness was determined as 1.02.

GUUCCGUUGGCGAAAUGGUCACGCGUCUCCCUCCUAAGGUGAAGACUGCGGGUUCGAGUCCCGUACGGAACG [U13A A20C A40U]: the yeast fitness is at most 0.5. The same measure for GUUCCGUUGGCGAACUGGUAACGCGUCUCCCUCCUAAGGAGAAGAUUGCGGGUUCGAGUCCCGUACGGAACG [U13A A15C C46U]: 0.612; for GUUCCGUUGGCGAAAUGGUACCGACUCUCCCUCCUAAGGAGAAGACUGCGGGUUCGAGUCCCGUAGGGAACG [U13A A21C C24A G25C C66G]: 0.512; for GUUCCGUUGGCGAAAUGGUAACGCGUCUCCCUCCUAAGGAGCAGACUGCGGGUUCGAGUCCCGUAUGGAACG [U13A A42C C66U]: 0.76. With GUUCCGUUGGCGAAGUGGUAAGGCGUCACCCUCCUAAGGAGAAGACUGCGGGUUCGAGUCCCGUACGGAACG [U13A A15G C22G U28A], the yeast fitness was found to be 0.619.

As to GUUCCGUUGGCGAAAUGGUUACGCGUCUCCCUCCUACGGAGAAGACUGCGGGUUCGAGUCCCGUACGGAACG [U13A A20U A37C], the yeast fitness was 0.557.
